{"source": "ChEMBL document CHEMBL1158474", "about": "“Focus on the controversial activation of human iNKT cells by 4-deoxy analogue of KRN7000” (J Med Chem, 2009)", "key": {"[1]": {"test_system": "iNKT", "experiment": "Effect on immune response in human iNKT cells stimulated by antigen-presenting CD1d-transfected human HeLa cells assessed as induction of TNFalpha release by MTT assay", "type": "functional, cell-based", "summary_of_the_method": "(§1)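 A human Vα24 iNKT cell line was stimulated for 6 h by CD1d-transfected HeLa cells loaded overnight with increasing glycolipid concentrations. Before loading, the glycolipid was solubilized in DMSO for a couple of hours at 37 °C. Supernatant TNF-α was measured by a cellular assay, and IFN-γ and IL-4 by ELISA. Triplicates were run, and one representative of three experiments is shown. EC50 values were given as mean ± SD.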"}, "[2]": {"test_system": "Mus musculus", "experiment": "Regulation of immune response in C57BL/6J mouse assessed as induction of NKT cell cytokine response-related IFN-gamma secretion at 10 to 1000 ug/kg, ip after 2 hrs by ELISA", "type": "functional, organism-based"}, "[3]": {"test_system": "Mus musculus", "experiment": "Regulation of immune response in C57BL/6J mouse assessed as induction of NKT cell cytokine response-related IFN-gamma secretion at 100 ug/kg, ip after 18 hrs by ELISA", "type": "functional, organism-based", "summary_of_the_method": "(§2)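 Mice were given glycolipid ip at 10, 50, 100 or 1000 μg/kg. Cytokine release kinetics (TNF-α, IL-4, IFN-γ) were followed over time after injection, with sampling that included 4 h and 18 h. Groups were compared statistically (P < 0.05 threshold).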"}, "[4]": {"test_system": "Mus musculus", "experiment": "Regulation of immune response in C57BL/6J mouse assessed as induction of NKT cell cytokine response-related IL2 secretion at 10 to 1000 ug/kg, ip after 2 hrs by ELISA", "type": "functional, organism-based"}, "[5]": {"test_system": "Mus musculus", "experiment": "Regulation of immune response in C57BL/6J mouse assessed as induction of NKT cell cytokine response-related IFN-gamma secretion at 10 to 1000 ug/kg, ip after 14 hrs by ELISA", "type": "functional, organism-based"}, "[6]": {"test_system": "iNKT", "experiment": "Effect on immune response in human iNKT cells stimulated by antigen-presenting CD1d-transfected human HeLa cells assessed as induction of IFN-gamma release by ELISA", "type": "functional, cell-based", "summary_of_the_method": "as §1"}, "[7]": {"test_system": "iNKT", "experiment": "Effect on immune response in human iNKT cells stimulated by antigen-presenting CD1d-transfected human HeLa cells assessed as induction of IL4 release by ELISA", "type": "functional, cell-based", "summary_of_the_method": "as §1"}, "[8]": {"test_system": "Mus musculus", "experiment": "Regulation of immune response in C57BL/6J mouse assessed as induction of NKT cell cytokine response-related TNFalpha secretion at 100 ug/kg, ip after 4 hrs by ELISA", "type": "functional, organism-based", "summary_of_the_method": "as §2"}, "[9]": {"test_system": "Mus musculus", "experiment": "Regulation of immune response in C57BL/6J mouse assessed as induction of NKT cell cytokine response-related IL4 secretion at 100 ug/kg, ip after 4 hrs by ELISA", "type": "functional, organism-based", "summary_of_the_method": "as §2"}, "[10]": {"test_system": "Mus musculus", "experiment": "Regulation of immune response in C57BL/6J mouse assessed as induction of NKT cell cytokine response-related IL2 secretion at 10 to 1000 ug/kg, ip after 14 hrs by ELISA", "type": "functional, organism-based"}}, "note": "Activity calls are given as the source filed them."}
{"smiles": "CCCCCCCCCCCCCCCCCCCCCCCCCC(=O)N[C@@H](CO[C@H]1O[C@H](CO)[C@H](O)[C@H](O)[C@H]1O)C(O)[C@H](O)CCCCCCCCCCCCCC", "note": "(single isomer, unassigned) [RGI-7000]", "values": [{"measurement": "EC50", "setting": "[1]", "result": 5, "unit": "nM"}, {"measurement": "Activity", "setting": "[2]", "result": "Active"}, {"measurement": "Activity", "setting": "[3]", "result": "Active"}, {"measurement": "Activity", "setting": "[4]", "result": "Active"}, {"measurement": "Activity", "setting": "[5]", "result": "Active"}, {"measurement": "Activity", "setting": "[6]", "result": "Active"}, {"measurement": "Activity", "setting": "[7]", "result": "Active"}, {"measurement": "Activity", "setting": "[8]", "result": "Active"}, {"measurement": "Activity", "setting": "[9]", "result": "Active"}, {"measurement": "Activity", "setting": "[10]", "result": "Active"}]}
